From ChEMBL document CHEMBL1629582, “Novel nucleotide human immunodeficiency virus reverse transcriptase inhibitor GS-9148 with a low nephrotoxic potential: characterization of renal transport and accumulation” (Antimicrob Agents Chemother, 2009)

Assays:
[1] = molecular target: T1, Solute carrier family 22 member 6 (Homo sapiens, UniProt Q4U2R8); experiment: Activity of human OAT1 transfected in CHO cells measured per 10^6 cells; format: cell-based
T1 sequence (Q4U2R8 whole entry): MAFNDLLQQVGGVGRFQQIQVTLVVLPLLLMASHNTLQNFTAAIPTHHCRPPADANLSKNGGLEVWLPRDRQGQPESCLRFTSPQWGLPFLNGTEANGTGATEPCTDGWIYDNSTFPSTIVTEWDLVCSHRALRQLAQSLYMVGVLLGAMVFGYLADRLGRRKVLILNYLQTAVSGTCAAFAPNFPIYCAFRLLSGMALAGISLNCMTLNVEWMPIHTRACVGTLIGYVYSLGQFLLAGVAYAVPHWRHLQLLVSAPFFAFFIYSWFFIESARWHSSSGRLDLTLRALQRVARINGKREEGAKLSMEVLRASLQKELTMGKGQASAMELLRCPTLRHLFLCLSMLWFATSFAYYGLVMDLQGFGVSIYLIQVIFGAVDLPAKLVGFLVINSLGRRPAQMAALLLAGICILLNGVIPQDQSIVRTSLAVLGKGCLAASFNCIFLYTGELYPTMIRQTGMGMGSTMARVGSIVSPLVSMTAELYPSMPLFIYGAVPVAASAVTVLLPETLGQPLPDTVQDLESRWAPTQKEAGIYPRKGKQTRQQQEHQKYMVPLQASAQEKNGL
How it was run: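 Radiolabelled substrate at various concentrations incubated 20 min at 37°C with CHO cells stably expressing hOAT1 in Waymouth buffer (pH 7.2). Cells washed in ice-cold PBS, lysed in 0.3% Triton X-100, uptake read by scintillation counting. Km and Vmax fitted by Michaelis-Menten. Two independent experiments in duplicate, mean ± SD.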

[2] = Drug uptake in human kidney cortex at 5 uM by liquid scintillation counting in presence of 500 uM of probenecid; format: ADME, tissue-based
[3] = Cytotoxicity against CHO cells after 120 hrs by Cell-Titer Glo assay; format: cell-based, Cricetulus griseus; settings: chinese hamster
How it was run: (§1)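 CHO cells carrying hOAT1 or empty vector were seeded in parallel at 3 × 10³/well. After 24 h, serial drug dilutions were added in triplicate and incubated 120 h. Viability was read by luminescence relative to untreated wells. CC50 was taken by nonlinear regression from two independent experiments, mean ± SD.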

OAT1 (SLC22A6) = molecular target: T2, OAT1 (SLC22A6) (Homo sapiens, UniProt Q4U2R8); experiment: (§2) Activity of human OAT1 transfected in CHO cells; format: cell-based
T2 sequence (Q4U2R8 whole entry): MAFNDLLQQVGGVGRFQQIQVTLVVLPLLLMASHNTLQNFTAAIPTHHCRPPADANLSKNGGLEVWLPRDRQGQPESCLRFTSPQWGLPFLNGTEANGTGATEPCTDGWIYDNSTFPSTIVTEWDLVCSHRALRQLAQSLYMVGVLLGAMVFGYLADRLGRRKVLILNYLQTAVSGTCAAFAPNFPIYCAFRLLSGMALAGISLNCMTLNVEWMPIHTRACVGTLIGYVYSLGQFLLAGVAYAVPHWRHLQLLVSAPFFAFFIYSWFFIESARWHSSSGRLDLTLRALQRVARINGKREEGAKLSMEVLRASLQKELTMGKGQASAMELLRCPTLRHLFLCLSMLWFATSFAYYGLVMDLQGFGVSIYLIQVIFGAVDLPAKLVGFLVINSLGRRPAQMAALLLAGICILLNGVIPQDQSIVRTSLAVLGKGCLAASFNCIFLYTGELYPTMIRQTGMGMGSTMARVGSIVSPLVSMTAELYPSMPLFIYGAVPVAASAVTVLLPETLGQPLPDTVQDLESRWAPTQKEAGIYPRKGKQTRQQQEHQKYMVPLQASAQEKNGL
How it was run: (§3)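 CHO cells stably transfected with human OAT1, with empty-vector CHO cells run in parallel, seeded 48 h ahead. Radiolabeled substrate was given at a range of concentrations for 20 min at 37°C in Waymouth buffer pH 7.2. Cells were washed in ice-cold PBS, lysed in Triton X-100 and counted by scintillation. Km and Vmax came from Michaelis-Menten fitting; two independent experiments in duplicate, mean ± SD.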

OAT1 = experiment: Cytotoxicity against CHO cells expressing hOAT1 after 120 hrs by Cell-Titer Glo assay; format: ADME, cell-based, Cricetulus griseus; settings: chinese hamster; how it was run: as §1
CHO [4] = experiment: Cellular uptake in CHO cells expressing hOAT1 at 10 uM by liquid scintillation counting in presence of 500 uM of probenecid relative to control; format: ADME, cell-based, Cricetulus griseus; settings: chinese hamster
How it was run: (§4)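 Radiolabeled nucleotide at 10 μM was incubated at 37°C in Waymouth buffer pH 7.2 with transporter-expressing cells (CHO-hOAT1 or BHK-hOAT3) and matching empty-vector control cells, with or without 500 μM probenecid. Uptake was sampled at several time points, with longer times for hOAT3. Washed cells were lysed in Triton X-100 and counted by scintillation. Two independent experiments in duplicate, mean ± SD; two-tailed paired t test.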

[5] = AUC (0 to 24 hrs) in dog at 3 mg/kg, po; format: ADME, organism-based, Canis lupus familiaris; design: time < 24 hr, dose 3 mg/kg, route oral; settings: plasma
[6] = Percent of urinary material present as GS-9148 in dog urine at 3 mg/kg, po
[7] = Cellular uptake in human HEK293T cells expressing MRP4 efflux transporter at 5 uM by liquid scintillation counting in presence of 30 uM efflux inhibitor MK-571 relative to control; settings: hek-293t
[8] = Cellular uptake in human HEK293T cells expressing MRP4 efflux transporter assessed as accumulation of GS-9148 metabolite at 5 uM by liquid scintillation counting relative to control; format: ADME, cell-based; settings: hek-293t
[9] = Cellular uptake in BHK21 cells expressing hOAT3 at 10 uM by liquid scintillation counting in presence of 500 uM of probenecid relative to control; format: ADME, cell-based, Mesocricetus auratus; settings: hamster, bhk-21, 10 µM; how it was run: as §4
CHO [10] = experiment: Cellular uptake in CHO cells expressing hOAT1 at 10 uM by liquid scintillation counting relative to control; format: ADME, cell-based, Cricetulus griseus; settings: chinese hamster; how it was run: as §4
[11] = Cellular uptake in human HEK293T cells expressing MRP4 efflux transporter at 5 uM by liquid scintillation counting relative to control; settings: hek-293t
[12] = Cellular uptake in BHK21 cells expressing hOAT3 at 10 uM by liquid scintillation counting relative to control; format: ADME, cell-based, Mesocricetus auratus; settings: hamster, bhk-21, 10 µM; how it was run: as §4
[13] = Drug level in dog kidney at 3 mg/kg, po after 24 hrs by liquid scintillation counting; format: ADME, organism-based, Canis lupus familiaris; design: dose 3 mg/kg, route oral; settings: in vivo
How it was run: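 Three fasted dogs were given 3.0 mg/kg [14C]prodrug (10 μCi/kg) orally in 50 mM citrate pH 2.2. Kidneys were excised at 24 h, rinsed, blotted and weighed, then combusted and counted by scintillation. Values are μg equivalents per gram tissue, mean ± SD of three dogs.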

[14] = Renal clearance in dog urine at 3 mg/kg, po; format: ADME, organism-based, Canis lupus familiaris; design: dose 3 mg/kg, route oral; settings: read-out: CL_renal (converted)
How it was run: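 Fasted dogs were given 3.0 mg/kg [14C]prodrug (10 μCi/kg) in 50 mM citrate pH 2.2 by oral gavage. Urine was collected on dry ice over 0–8 and 8–24 h and counted by scintillation. Parent nucleotide in pooled 0–24 h urine was measured by radio-HPLC on a C18 column with an ammonium formate/acetonitrile gradient. Renal clearance = 24-h urinary amount / 24-h plasma exposure / body weight; three dogs.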

[15] = substrate: C[C@H](Cn1cnc2c(N)ncnc21)OCP(=O)(O)O; experiment: (§5) Activity of human OAT3 transfected in BHK-21 cells; format: cell-based
How it was run: (§6)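 BHK-21 cells stably transfected with human OAT3 (the clone with highest probenecid-sensitive uptake), with empty-vector BHK cells in parallel, seeded on fibronectin 24 h ahead. Radiolabeled substrate was given at a range of concentrations for 120 min at 37°C in Waymouth buffer pH 7.2. Lysates were counted by scintillation. Km and Vmax came from Michaelis-Menten fitting; two independent experiments in duplicate.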

[16] = substrate: Nc1ncnc2c1ncn2CCOCP(=O)(O)O; experiment: as §5; format: cell-based; how it was run: as §6
[17] = substrate: Nc1ncnc2c1ncn2[C@@H]1O[C@H](OCP(=O)(O)O)C=C1F; experiment: as §5; format: cell-based; how it was run: as §6
[18] = substrate: Nc1ncnc2c1ncn2[C@@H]1O[C@H](OCP(=O)(O)O)C=C1F; experiment: as §2; format: cell-based; how it was run: as §3

For `Nc1ncnc2c1ncn2CCOCP(=O)(O)O` [ADEFOVIR], the Vmax [1] was 46 pmol/min, the Drug uptake [2] was “Active” and the CC50 at 120 h [3] was at least 2000 µM.

For `C[C@H](Cn1cnc2c(N)ncnc21)OCP(=O)(O)O` [TENOFOVIR ANHYDROUS], the Vmax [1] was 110 pmol/min and the Km (OAT1 (SLC22A6)) was 33.8 µM.

In the case of `Nc1ncnc2c1ncn2[C@@H]1O[C@H](OCP(=O)(O)O)C=C1F` [GS-9148], the CC50 at 120 h (OAT1) is reported as 435 µM, the Drug uptake (CHO [4]) is reported as “Not Active” and the AUC(0-t) at 24 h [5] is reported as 4.9 µM·h. The percent of urinary material as GS-9148 [6] was 84%, the Drug uptake [7] was “Active” and the Drug uptake [8] was “Active”. For the same molecule, the Drug uptake [9] was “Not Active”, the Drug uptake (CHO [10]) was “Active” and the Drug uptake [11] was “Not Active”. The Drug uptake [12] was “Active”, the Drug uptake [13] was 2.49 µg/g and the CL renal [14] was 7.83 mL/min/kg.

In the case of `Nc1ccn(C[C@@H](CO)OCP(=O)(O)O)c(=O)n1.O.O` [CIDOFOVIR], the CC50 at 120 h (OAT1) is reported as 3 µM, the Vmax [1] is reported as 103 pmol/min and the CC50 at 120 h [3] is reported as 520 µM.

B1: Organic anion transporter 3 (Homo sapiens) (protein)
chain: MTFSEILDRVGSMGHFQFLHVAILGLPILNMANHNLLQIFTAATPVHHCRPPHNASTGPWVLPMGPNGKPERCLRFVHPPNASLPNDTQRAMEPCLDGWVYNSTKDSIVTEWDLVCNSNKLKEMAQSIFMAGILIGGLVLGDLSDRFGRRPILTCSYLLLAASGSGAAFSPTFPIYMVFRFLCGFGISGITLSTVILNVEWVPTRMRAIMSTALGYCYTFGQFILPGLAYAIPQWRWLQLTVSIPFFVFFLSSWWTPESIRWLVLSGKSSKALKILRRVAVFNGKKEEGERLSLEELKLNLQKEISLAKAKYTASDLFRIPMLRRMTFCLSLAWFATGFAYYSLAMGVEEFGVNLYILQIIFGGVDVPAKFITILSLSYLGRHTTQAAALLLAGGAILALTFVPLDLQTVRTVLAVFGKGCLSSSFSCLFLYTSELYPTVIRQTGMGVSNLWTRVGSMVSPLVKITGEVQPFIPNIIYGITALLGGSAALFLPETLNQPLPETIEDLENWSLRAKKPKQEPEVEKASQRIPLQPHGPGLGSS
Work on B1 yielded a Km [15] of 770 µM, a Vmax [15] of 2.87e-05 µmol/min and a Km [16] of 1220 µM. It also gave a Vmax [16] of 0.000131 µmol/min, a Km [17] of 1220 µM and a Vmax [17] of 1.95e-05 µmol/min.

B2: Solute carrier family 22 member 6 (Homo sapiens) (protein)
chain: MAFNDLLQQVGGVGRFQQIQVTLVVLPLLLMASHNTLQNFTAAIPTHHCRPPADANLSKNGGLEVWLPRDRQGQPESCLRFTSPQWGLPFLNGTEANGTGATEPCTDGWIYDNSTFPSTIVTEWDLVCSHRALRQLAQSLYMVGVLLGAMVFGYLADRLGRRKVLILNYLQTAVSGTCAAFAPNFPIYCAFRLLSGMALAGISLNCMTLNVEWMPIHTRACVGTLIGYVYSLGQFLLAGVAYAVPHWRHLQLLVSAPFFAFFIYSWFFIESARWHSSSGRLDLTLRALQRVARINGKREEGAKLSMEVLRASLQKELTMGKGQASAMELLRCPTLRHLFLCLSMLWFATSFAYYGLVMDLQGFGVSIYLIQVIFGAVDLPAKLVGFLVINSLGRRPAQMAALLLAGICILLNGVIPQDQSIVRTSLAVLGKGCLAASFNCIFLYTGELYPTMIRQTGMGMGSTMARVGSIVSPLVSMTAELYPSMPLFIYGAVPVAASAVTVLLPETLGQPLPDTVQDLESRWAPTQKEAGIYPRKGKQTRQQQEHQKYMVPLQASAQEKNGL
Work on B2 yielded a Km [18] of 259 µM and a Vmax [18] of 7.8e-06 µmol/min.
